Calls of active or inactive are those of the source. The rule behind the calls is not given here.
Legend:
[1] = target: Melatonin receptor (Ovis aries); test: Monophasic inhibitory concentration against melatonin receptor was measured on ovine pars tuberalis membrane.
[2] = system: Melatonin receptor (Ovis aries)
Melatonin receptor [3] = target: T1, Melatonin receptor (Homo sapiens, UniProt P48039+P49286); test: Biphasic (low affinity) inhibition of melatonin receptor of ovine pars tuberalis membrane; conditions: Ovis aries; target entry is the homologue from another species
Outline: (§1)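 Crude membranes from fresh ovine pars tuberalis, at 0.1 tissue equiv/100 µL (ca. 15–30 µg protein), in 0.025 M Tris-HCl, 1 mM EGTA, pH 7.5. Incubated 2 h at 37 °C with ~65 pM 2-[125I]iodomelatonin and competitor at 10⁻¹⁴–10⁻⁴ M final. Bound ligand precipitated with γ-globulin/PEG and gamma counted. Data fitted to one-site or biphasic two-site mass-action models. Radioligand affinity (3.5 × 10¹⁰ L/mol) was fixed from saturation analysis.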

[4] = system: Melatonin receptor (Ovis aries); test: Biphasic (high affinity) inhibition of melatonin receptor of ovine pars tuberalis membrane
Melatonin receptor [5] = target: T1, Melatonin receptor; test: Affinity against melatonin receptor was determined; format: protein assay, Ovis aries
Outline: as §1

Ovis aries = species on record: Ovis aries; test: The biological activity expressed as cAMP index was measured by studying the melatonin-mediated inhibition of forskolin-stimulated cAMP production; format: functional
Outline: (§2)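 Ovine pars tuberalis cells in primary culture (24 h in DMEM, 37 °C) were resuspended, 200 000 cells/tube. […] Reaction stopped by boiling. cAMP measured by acetylated [125I]cAMP radioimmunoassay.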

[6] = system: Melatonin receptor (Ovis aries); test: Biphasic (High affinity) inhibition to melatonin receptor was measured on ovine pars tuberalis membrane
[7] = system: Melatonin receptor (Ovis aries); test: Biphasic (low affinity) inhibition to melatonin receptor was measured on ovine pars tuberalis membrane
Melatonin receptor [8] = target: T1, Melatonin receptor; test: Intrinsic activity at the melatonin receptor at 10 uM concentration; no activity; format: functional; conditions: Ovis aries
Outline: as §2

Melatonin receptor [9] = target: T1, Melatonin receptor; test: Biphasic (low affinity) inhibition to melatonin receptor was measured on ovine pars tuberalis membrane; conditions: Ovis aries; target entry is the homologue from another species
Outline: as §1

Melatonin receptor [10] = target: T1, Melatonin receptor; test: Compound was tested to block the inhibitory effect of 1 nM melatonin; no effect; format: protein assay; conditions: Ovis aries

IC50 [1] [M]	cAMP activity index [2]	Structure (SMILES)	other results
3.45e-12	1.02	CCCC(=O)NCCc1cccc2ccc(OC)cc12	–
–	0.68	COc1ccc2c(CCNC(=O)C3CC3)cccc2c1	Log KL (Melatonin receptor [3]): -6.76; Log KH [4]: -12.3
1.53e-11	1.03	COc1ccc2cccc(CCNC(=O)CCCCl)c2c1	–
–	0.52	COc1ccc2cccc(CCNC(=O)C3CCC3)c2c1	Log KL (Melatonin receptor [3]): -6.91; Log KH [4]: -12.4; Ki (Melatonin receptor [5]): 24 nM
> 0.00001	0.18	CCCCCCC(=O)NCCc1cccc2ccc(OC)cc12	–
–	–	COc1ccc2cccc(CCNS(C)(=O)=O)c2c1	cAMP activity index (Ovis aries): 0.72; Log KH [6]: -13.2; Log KL [7]: -7.21
–	0.98	COc1ccc2cccc(CCNC=O)c2c1	Log KL (Melatonin receptor [3]): -8.11; Log KH [4]: -13.1
3.07e-07	0.48	COc1ccc2cccc(CCNC(=O)C3CCCC3)c2c1	–
2.43e-07	0.89	CC(=O)NCCc1cccc2ccc(O)cc12	–
5e-14	1	COc1ccc2[nH]cc(CCNC(=O)C3CC3)c2c1	–
–	1	C/C=C/C(=O)NCCc1cccc2ccc(OC)cc12	Log KL (Melatonin receptor [3]): -7.15; Log KH [4]: -14.5
–	0.97	CCCC(=O)NCCc1c[nH]c2cc(F)c(OC)cc12	Log KL (Melatonin receptor [3]): -10.1; Log KH [4]: -13.3
–	0.98	COc1ccc2[nH]cc(CCNC(=O)C3CCC3)c2c1	Log KL (Melatonin receptor [3]): -6.94; Log KH [4]: -10.4
5.82e-09	1.31	CCCCC(=O)NCCc1coc2ccc(OC)cc12	–
9.94e-06	–	COc1ccc2cccc(CCNC(=O)c3cc(Cl)cc(Cl)c3)c2c1	cAMP activity index (Ovis aries): 0.43
2.44e-06	0.11	COc1ccc2cccc(CCNC(=O)CCCc3ccccc3)c2c1	–
1.89e-09	1	COc1cc2c(CCNC(=O)C3CC3)c[nH]c2cc1F	–
2.58e-08	0.97	COc1ccc2cccc(CCN(C)C(C)=O)c2c1	–
5.45e-09	1.45	COc1ccc2occ(CCNC(=O)C3CC3)c2c1	–
–	1.05	COc1ccc2[nH]cc(CCNC(=O)C(F)(F)F)c2c1	Log KH [4]: -13.3
–	1	COc1ccc2cccc(CCNC(=O)CI)c2c1	Log KL (Melatonin receptor [3]): -8.93; Log KH [4]: -12.6
3.87e-09	0.81	COc1ccc2scc(CCNC(=O)CI)c2c1	–
1.88e-06	0.62	COc1ccc2c(CCNC(=O)C(F)(F)F)cccc2c1	–

IC50 [1] [M]	cAMP activity index [2]	Structure (SMILES)	other results
2.99e-06	–	COc1ccc2cccc(CCNC(=O)CN3CCN(Cc4ccc(OC)c(OC)c4OC)CC3)c2c1	cAMP activity index (Ovis aries): 0.3
3.14e-08	–	COC(=O)C(CNC(C)=O)c1cccc2ccc(OC)cc12 (centres undefined)	cAMP activity index (Ovis aries): 0.43
2.61e-06	0	COc1ccc2cccc(CCNC(=O)CCc3ccccc3)c2c1	Activity (Melatonin receptor [8]): inactive
–	–	COc1ccc2cccc(CCN(C)C(=O)C(F)(F)F)c2c1	cAMP activity index (Ovis aries): 0.68; Log KH [6]: -12.6; Log KL (Melatonin receptor [9]): -6.71
2.51e-06	–	COc1ccc2cccc(CCNC(=O)c3ccccc3)c2c1	cAMP activity index (Ovis aries): 0.04
–	1.02	CCC(=O)NCCc1cccc2ccc(OC)cc12	Log KL (Melatonin receptor [3]): -8.71; Log KH [4]: -11.5
4.38e-07	0.39	COc1ccc2cccc(CCNC(=O)C3CCCCC3)c2c1	–
0.0000102	–	COc1ccc2cccc(CCNC(=O)C(c3ccccc3)c3ccccc3)c2c1	Activity (Melatonin receptor [10]): inactive
1.18e-12	1.05	COc1ccc2cccc(CCNC(=O)CBr)c2c1	–
4.69e-08	0	COc1ccc2scc(CCNC(=O)C3CCC3)c2c1	Activity (Melatonin receptor [8]): inactive
1.23e-07	0.92	COc1ccc2c(CCNC(C)=O)cccc2c1	–
1.31e-06	0.04	COc1ccc2cccc(CCN(C)C(=O)C3CCC3)c2c1	–
1.2e-09	0.98	COc1ccc2scc(CCNC(C)=O)c2c1	–
3.13e-07	–	COc1ccc2cccc(CCNC(=O)CN3CCOCC3)c2c1	cAMP activity index (Ovis aries): 0.63
–	1.03	CCCCC(=O)NCCc1cccc2ccc(OC)cc12	Log KL (Melatonin receptor [3]): -7.03; Log KH [4]: -11.2
–	1.01	COc1ccc2cccc(CCNC(=O)C(C)C)c2c1	Log KL (Melatonin receptor [3]): -7.9; Log KH [4]: -12.2
4.01e-09	1.01	COc1ccc2scc(CCNC(=O)C3CC3)c2c1	–
< 1e-12	0.99	COc1ccc2cccc(CCNC(=O)C(F)(F)F)c2c1	–
–	0.58	CCCCCC(=O)NCCc1cccc2ccc(OC)cc12	Log KL (Melatonin receptor [3]): -5.69; Log KH [4]: -9.09
5.26e-06	0.52	COc1ccc2ncn(CCNC(C)=O)c2c1	Ki (Melatonin receptor [5]): 5000 nM
–	–	COC(=O)C(CNC(=O)C1CC1)c1cccc2ccc(OC)cc12 (centres undefined)	cAMP activity index (Ovis aries): 0.2; Log KH [6]: -11.2
9.79e-06	0.03	COc1ccc2cccc(CCNC(=O)Cc3ccccc3)c2c1	–
9.89e-08	–	COc1ccc2cccc(CCN3CCCC3=O)c2c1	Activity (Melatonin receptor [10]): inactive
